Experimental data taken from ChEMBL document CHEMBL5385870, “Amide containing NBTI antibacterials with reduced hERG inhibition, retained antimicrobial activity against gram-positive bacteria and in vivo efficacy” (Eur J Med Chem, 2023).
Converted amounts (≈) assume the structure as drawn. The source made the active and inactive calls. The rule behind the calls is not given here.

Legend:
Staphylococcus aureus [1] = assay: Antibacterial activity against Staphylococcus aureus assessed as bacterial growth inhibition; type: functional
Staphylococcus aureus [2] = assay: Antibacterial activity against methicilin-resistant Staphylococcus aureus assessed as bacterial growth inhibition; type: functional
DNA gyrase [3] = target: DNA gyrase (Staphylococcus aureus, UniProt P0A0K8+P20831); assay: Inhibition of Staphylococcus aureus DNA gyrase supercoiling incubated for 30 mins in presence of ATP; type: protein-complex assay
Outline: (§1)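 Gyrase supercoiling plate assay (triplex capture on streptavidin plates with immobilized biotinylated oligonucleotide): 1.5 U enzyme, 0.75 µg relaxed pNO1 plasmid, inhibitor in 10% DMSO/0.008% Tween-20, 37 °C 30 min, 30 µl. Buffer for E. coli: 35 mM Tris pH 7.5, 1 mM ATP; S. aureus: 40 mM HEPES-KOH pH 7.6, 2 mM ATP, 500 mM K-glutamate. Diamond dye fluorescence (ex 495/em 537 nm). Pre-screen 100 and 1 µM; IC50 from seven concentrations by four-parameter fit, mean of two runs.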

DNA gyrase [4] = target: DNA gyrase (Escherichia coli, UniProt P0AES4+P0AES6); assay: Inhibition of Escherichia coli DNA gyrase supercoiling incubated for 30 mins in presence of ATP; type: protein-complex assay; outline: as §1
Topoisomerase IV = Topoisomerase IV (Staphylococcus aureus, UniProt P0C1S7+P0C1U9); assay: Inhibition of Staphylococcus aureus DNA topoisomerase 4 relaxation activity measured for 30 mins; type: protein-complex assay
Outline: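 TopoIV relaxation plate assay: 1.5 U enzyme with 0.75 µg supercoiled pNO1 plasmid, inhibitor in 10% DMSO/0.008% Tween-20, 37 °C 30 min; E. coli buffer 40 mM HEPES-KOH pH 7.6 with 1 mM ATP, S. aureus buffer 50 mM Tris pH 7.5 with 1.5 mM ATP.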

[5] = Inhibition of Escherichia coli DNA topoisomerase 4 relaxation activity measured for 30 mins
Outline: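 TopoIV relaxation plate assay: 1.5 U enzyme with 0.75 µg supercoiled pNO1 plasmid, inhibitor in 10% DMSO/0.008% Tween-20, 37 °C 30 min; E. coli buffer 40 mM HEPES-KOH pH 7.6 with 1 mM ATP, S. aureus buffer 50 mM Tris pH 7.5 with 1.5 mM ATP. Triplex capture, Diamond dye fluorescence 495/537 nm.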

[6] = target: DNA topoisomerase 2-alpha (Homo sapiens) (UniProt P11388); assay: Inhibition of human DNA topoisomerase 2-alpha assessed as residual activity at 100 uM incubated for 30 mins relative to control
[7] = target: Voltage-gated inwardly rectifying potassium channel KCNH2 (Homo sapiens, UniProt Q12809); assay: Inhibition of hERG fluorescence polarization assay; type: toxicity
HepG2 = assay: Cytotoxicity against human HepG2 cells assessed as inhibition of cell growth at 50 uM incubated for 72 hrs by […]; type: functional; set-up: scale not given: the % may be the effect or the level left
Outline: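 HepG2 in DMEM with 10% FBS, 2 mM glutamine, penicillin/streptomycin, 37 °C, 5% CO₂; seeded 8,000 cells/well, attached overnight, then treated 1.25–100 µM or vehicle for 72 h. Metabolic activity by CellTiter 96 Aqueous One (MTS) absorbance 492 nm.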

Escherichia coli [8] = assay: Antimicrobial activity against multidrug-resistant Escherichia coli assessed as reduction in bacterial growth incubated for 20 hrs by broth microdilution analysis; type: functional
Outline: (§2)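 MIC was determined by broth microdilution per CLSI/EUCAST. Inoculum was 10^5 CFU/mL in cation-adjusted Mueller-Hinton broth with TES, with compounds in DMSO, incubated 20 h at 35 °C. MIC was read visually as the lowest concentration without turbidity. Tetracycline was the plate control.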

Staphylococcus aureus [9] = assay: Antimicrobial activity against Staphylococcus aureus ATCC 29213 assessed as reduction in bacterial growth incubated for 20 hrs by broth microdilution analysis; type: functional; outline: as §2
Escherichia coli [10] = assay: Antimicrobial activity against Escherichia coli ATCC 25922 assessed as reduction in bacterial growth incubated for 20 hrs by broth microdilution analysis; type: functional
Escherichia coli [11] = assay: Antimicrobial activity against Escherichia coli D22 assessed as reduction in bacterial growth incubated for 20 hrs by broth microdilution analysis; type: functional
Escherichia coli [12] = assay: Antimicrobial activity against Escherichia coli N43 assessed as reduction in bacterial growth incubated for 20 hrs by broth microdilution analysis; type: functional
Staphylococcus aureus [13] = assay: Antimicrobial activity against cefoxitin/ciprofloxacin/clindamycin/erythromycin/tetracycline/thiamulin/trimethoprim-resistant Staphylococcus aureus assessed as reduction in bacterial growth incubated for 20 hrs by broth microdilution analysis; type: functional; outline: as §2
Staphylococcus aureus [14] = assay: Antimicrobial activity against cefoxitin/gentamicin/kanamycin/rifampicin/streptomycin/sulfamethoxazole/tetracycline-resistant Staphylococcus aureus assessed as reduction in bacterial growth incubated for 20 hrs by broth microdilution analysis; type: functional; outline: as §2
Staphylococcus aureus [15] = assay: Antimicrobial activity against multidrug-resistant Staphylococcus aureus assessed as reduction in bacterial growth incubated for 20 hrs by broth microdilution analysis; type: functional; outline: as §2
Klebsiella pneumoniae = assay: Antimicrobial activity against Klebsiella pneumoniae assessed as reduction in bacterial growth incubated for 20 hrs by broth microdilution analysis; type: functional
[16] = Antimicrobial activity against Salmonella alachua RDK 030c assessed as reduction in bacterial growth incubated for 20 hrs by broth microdilution analysis; type: functional
Pseudomonas aeruginosa = assay: Antimicrobial activity against Pseudomonas aeruginosa RDK 184 assessed as reduction in bacterial growth incubated for 20 hrs by broth microdilution analysis; type: functional
Enterococcus faecalis = assay: Antimicrobial activity against Enterococcus faecalis DRK 057 assessed as reduction in bacterial growth incubated for 20 hrs by broth microdilution analysis; type: functional
Acinetobacter baumannii = assay: Antimicrobial activity against Acinetobacter baumannii assessed as reduction in bacterial growth incubated for 20 hrs by broth microdilution analysis; type: functional
hERG [17] = assay: Selectivity index, ratio of IC50 for inhibition of hERG fluorescence polarization assay to MIC for antimicrobial activity against Staphylococcus aureus ATCC 29213 assessed as reduction in bacterial growth; type: toxicity; details: human; read-out: Selectivity Index
hERG [18] = assay: Selectivity index, ratio of IC50 for inhibition of hERG fluorescence polarization assay to MIC for antimicrobial activity against multidrug-resisitant Staphylococcus aureus assessed as reduction in bacterial growth; type: toxicity; details: human; read-out: Selectivity Index
Staphylococcus aureus [19] = assay: Bactericidal activity against methicillin-resistant Staphylococcus aureus ATCC 43300 measured for 8 hrs by time-kill kinetics based analysis; type: functional, organism-based
Staphylococcus aureus [20] = assay: Bactericidal activity against methicillin-resistant Staphylococcus aureus ATCC 43300 at 8 times MIC measured for 24 hrs by time-kill kinetics based analysis; type: functional, organism-based
Staphylococcus aureus [21] = assay: Bactericidal activity against methicillin-resistant Staphylococcus aureus at 8 times MIC measured for 8 hrs by time-kill kinetics based analysis; type: functional, organism-based
Staphylococcus aureus [22] = assay: Induction of drug resistance methicillin-resistant Staphylococcus aureus assessed as fold increase in MIC after 7 passages incubated for 20 hrs by microbroth dilution method; type: functional
Outline: (§3)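 For serial passage, MRSA was run through daily broth-microdilution MIC tests. Cells from the ½× MIC wells were harvested, adjusted to 10^5 CFU/mL and used to inoculate the next passage, for 14 days. Triplicates, with ciprofloxacin as comparator, and the experiment was repeated twice.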

[23] = Induction of drug resistance methicillin-resistant Staphylococcus aureus measured after 14 passages incubated for 20 hrs by microbroth dilution method; type: functional; outline: as §3
[24] = Acute toxicity in zebrafish embryos assessed as lethal concentration compound administered from 6 hrs post fertilization and measured after 120 hrs post fertilization; set-up: species or system Danio rerio; details: in vivo
Outline: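 Wild-type AB zebrafish embryos in E3 medium at 28 °C were exposed by immersion from 6 hpf to 0.39–25 µg/mL (top dose 12.5 µg/mL for one compound), with DMSO at most 0.25%. Controls were 0.25% DMSO and 25 µg/mL doxorubicin. Embryos were inspected daily for death and toxicity signs through 120 hpf. Runs were in triplicate, with 24 embryos per concentration.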

Staphylococcus aureus [25] = assay: Antibacterial activity against Methicillin-resistant Staphylococcus aureus BAA-1717 infected in CD-1 mouse thigh infection model assessed as reduction in bacterial load at 20 mg/kg, ip […]; type: functional; details: time 20 hrs
Staphylococcus aureus [26] = assay: Antibacterial activity against Methicillin-resistant Staphylococcus aureus BAA-1717 infected in CD-1 mouse thigh infection model assessed as reduction in bacterial load at 40 mg/kg, ip […]; type: functional
Staphylococcus aureus [27] = assay: Antibacterial activity against Methicillin-resistant Staphylococcus aureus BAA-1717 infected in CD-1 mouse thigh infection model assessed as fold change in log 10 cfu at 20 mg/kg, ip incubated for 2 hrs post infection; type: functional
Outline: (§4)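 Female CD-1 neutropenic mice received 2.0×10^5 CFU of MRSA BAA-1717 (TCH 1516) by intramuscular injection into the right thigh. Thighs were excised at 2 h (therapy start controls) or 26 h, homogenised and plated for CFU/g. Four mice per group.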

Staphylococcus aureus [28] = assay: Antibacterial activity against Methicillin-resistant Staphylococcus aureus BAA-1717 infected in CD-1 mouse thigh infection model assessed as fold change in log 10 cfu at 40 mg/kg, ip incubated for 2 hrs post infection; type: functional; outline: as §4
Staphylococcus aureus [29] = assay: Antibacterial activity against Methicillin-resistant Staphylococcus aureus BAA-1717 infected in CD-1 mouse thigh infection model assessed as fold change in log 10 cfu at 20 mg/kg, ip incubated for 26 hrs post infection; type: functional; outline: as §4
Staphylococcus aureus [30] = assay: Antibacterial activity against Methicillin-resistant Staphylococcus aureus BAA-1717 infected in CD-1 mouse thigh infection model assessed as fold change in log 10 cfu at 40 mg/kg, ip incubated for 26 hrs post infection; type: functional; outline: as §4
Staphylococcus aureus [31] = assay: Antibacterial activity against Methicillin-resistant Staphylococcus aureus BAA-1717 infected in CD-1 mouse thigh infection model assessed as reduction in bacterial load at 50 mg/kg, ip […]; type: functional

Chain of Voltage-gated inwardly rectifying potassium channel KCNH2 (Q12809 whole entry): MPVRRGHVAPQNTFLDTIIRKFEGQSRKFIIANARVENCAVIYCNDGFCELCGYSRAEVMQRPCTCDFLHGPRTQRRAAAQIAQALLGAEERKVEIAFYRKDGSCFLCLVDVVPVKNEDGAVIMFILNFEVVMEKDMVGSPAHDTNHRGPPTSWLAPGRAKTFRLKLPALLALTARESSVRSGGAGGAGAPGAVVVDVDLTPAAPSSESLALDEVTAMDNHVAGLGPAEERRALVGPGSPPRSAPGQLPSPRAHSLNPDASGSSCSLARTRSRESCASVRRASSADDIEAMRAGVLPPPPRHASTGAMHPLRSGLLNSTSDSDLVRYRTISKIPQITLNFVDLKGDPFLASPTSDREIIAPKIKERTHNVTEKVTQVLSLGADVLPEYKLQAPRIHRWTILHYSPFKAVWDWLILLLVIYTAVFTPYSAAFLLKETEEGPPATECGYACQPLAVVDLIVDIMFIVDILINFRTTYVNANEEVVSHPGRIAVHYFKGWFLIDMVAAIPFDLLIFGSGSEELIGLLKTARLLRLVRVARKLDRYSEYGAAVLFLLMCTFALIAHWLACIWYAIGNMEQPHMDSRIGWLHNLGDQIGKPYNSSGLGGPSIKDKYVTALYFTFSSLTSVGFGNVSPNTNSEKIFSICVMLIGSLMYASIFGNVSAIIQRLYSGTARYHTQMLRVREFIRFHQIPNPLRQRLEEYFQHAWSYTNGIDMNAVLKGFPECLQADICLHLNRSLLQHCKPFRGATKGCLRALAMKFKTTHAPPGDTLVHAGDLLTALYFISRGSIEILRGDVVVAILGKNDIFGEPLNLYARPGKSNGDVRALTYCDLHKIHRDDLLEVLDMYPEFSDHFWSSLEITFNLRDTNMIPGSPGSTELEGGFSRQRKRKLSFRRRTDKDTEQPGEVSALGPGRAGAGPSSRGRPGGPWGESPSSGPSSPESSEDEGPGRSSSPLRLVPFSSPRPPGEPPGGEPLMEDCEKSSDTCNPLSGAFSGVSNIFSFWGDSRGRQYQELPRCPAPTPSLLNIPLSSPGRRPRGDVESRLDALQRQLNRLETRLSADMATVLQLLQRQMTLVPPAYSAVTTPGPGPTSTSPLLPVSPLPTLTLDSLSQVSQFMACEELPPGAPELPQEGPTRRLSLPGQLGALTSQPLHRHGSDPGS
Chain of DNA topoisomerase 2-alpha (Homo sapiens) (P11388 whole entry): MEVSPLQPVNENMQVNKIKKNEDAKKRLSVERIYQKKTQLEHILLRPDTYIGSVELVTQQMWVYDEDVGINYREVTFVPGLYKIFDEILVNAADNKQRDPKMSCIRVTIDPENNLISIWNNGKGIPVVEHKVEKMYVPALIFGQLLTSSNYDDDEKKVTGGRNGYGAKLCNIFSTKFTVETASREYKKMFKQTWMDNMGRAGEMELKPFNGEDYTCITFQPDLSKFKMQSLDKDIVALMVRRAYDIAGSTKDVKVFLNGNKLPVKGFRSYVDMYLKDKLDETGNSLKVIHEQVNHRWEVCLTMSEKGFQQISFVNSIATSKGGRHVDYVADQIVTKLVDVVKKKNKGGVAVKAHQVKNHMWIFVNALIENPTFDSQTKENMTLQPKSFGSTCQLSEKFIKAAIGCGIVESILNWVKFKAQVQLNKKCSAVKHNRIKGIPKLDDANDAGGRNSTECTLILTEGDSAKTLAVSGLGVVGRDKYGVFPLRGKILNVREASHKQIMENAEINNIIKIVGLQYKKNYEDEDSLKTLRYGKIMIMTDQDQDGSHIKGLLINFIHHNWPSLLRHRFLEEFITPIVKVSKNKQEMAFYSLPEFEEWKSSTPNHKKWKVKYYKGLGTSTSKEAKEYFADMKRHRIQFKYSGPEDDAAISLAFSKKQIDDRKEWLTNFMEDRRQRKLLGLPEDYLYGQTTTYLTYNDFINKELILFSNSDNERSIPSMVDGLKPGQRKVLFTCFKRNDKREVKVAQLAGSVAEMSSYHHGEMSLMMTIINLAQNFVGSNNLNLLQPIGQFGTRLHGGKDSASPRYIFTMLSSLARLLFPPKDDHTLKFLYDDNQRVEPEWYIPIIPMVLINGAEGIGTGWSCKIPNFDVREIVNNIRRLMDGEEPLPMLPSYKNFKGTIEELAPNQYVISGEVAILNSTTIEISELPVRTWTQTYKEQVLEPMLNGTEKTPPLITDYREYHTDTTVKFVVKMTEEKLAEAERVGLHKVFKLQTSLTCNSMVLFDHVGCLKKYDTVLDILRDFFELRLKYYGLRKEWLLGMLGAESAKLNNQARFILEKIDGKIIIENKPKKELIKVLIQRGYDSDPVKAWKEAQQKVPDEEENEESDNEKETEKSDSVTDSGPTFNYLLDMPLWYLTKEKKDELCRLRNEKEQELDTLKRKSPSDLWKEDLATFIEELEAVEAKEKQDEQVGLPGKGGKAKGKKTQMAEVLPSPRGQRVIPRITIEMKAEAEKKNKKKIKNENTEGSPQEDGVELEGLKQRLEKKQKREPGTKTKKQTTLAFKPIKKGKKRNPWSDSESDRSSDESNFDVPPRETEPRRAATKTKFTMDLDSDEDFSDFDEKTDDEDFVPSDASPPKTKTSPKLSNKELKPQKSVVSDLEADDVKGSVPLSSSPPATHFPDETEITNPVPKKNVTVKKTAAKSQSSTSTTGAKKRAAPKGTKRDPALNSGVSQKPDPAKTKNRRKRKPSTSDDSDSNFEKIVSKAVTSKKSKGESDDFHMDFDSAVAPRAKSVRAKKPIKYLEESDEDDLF
Chain of DNA gyrase (Staphylococcus aureus, UniProt P0A0K8+P20831) (P0A0K8 whole entry): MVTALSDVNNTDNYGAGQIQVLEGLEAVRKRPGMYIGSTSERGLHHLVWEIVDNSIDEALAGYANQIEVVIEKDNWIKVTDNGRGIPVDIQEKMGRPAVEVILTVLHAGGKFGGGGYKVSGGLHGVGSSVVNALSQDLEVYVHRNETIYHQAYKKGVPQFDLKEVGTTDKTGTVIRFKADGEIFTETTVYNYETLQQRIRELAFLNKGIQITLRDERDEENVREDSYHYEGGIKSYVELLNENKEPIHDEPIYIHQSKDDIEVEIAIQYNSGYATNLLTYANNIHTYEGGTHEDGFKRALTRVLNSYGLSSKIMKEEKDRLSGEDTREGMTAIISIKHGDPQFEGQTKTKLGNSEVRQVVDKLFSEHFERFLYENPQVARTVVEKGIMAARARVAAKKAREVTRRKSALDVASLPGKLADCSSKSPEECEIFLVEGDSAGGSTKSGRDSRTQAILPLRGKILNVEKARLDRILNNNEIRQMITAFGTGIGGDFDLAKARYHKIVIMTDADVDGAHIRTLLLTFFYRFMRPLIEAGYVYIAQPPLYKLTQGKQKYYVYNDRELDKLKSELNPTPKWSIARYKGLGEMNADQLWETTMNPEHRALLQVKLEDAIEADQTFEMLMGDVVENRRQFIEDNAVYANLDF
Chain of DNA gyrase (Staphylococcus aureus, UniProt P0A0K8+P20831) (P20831 whole entry): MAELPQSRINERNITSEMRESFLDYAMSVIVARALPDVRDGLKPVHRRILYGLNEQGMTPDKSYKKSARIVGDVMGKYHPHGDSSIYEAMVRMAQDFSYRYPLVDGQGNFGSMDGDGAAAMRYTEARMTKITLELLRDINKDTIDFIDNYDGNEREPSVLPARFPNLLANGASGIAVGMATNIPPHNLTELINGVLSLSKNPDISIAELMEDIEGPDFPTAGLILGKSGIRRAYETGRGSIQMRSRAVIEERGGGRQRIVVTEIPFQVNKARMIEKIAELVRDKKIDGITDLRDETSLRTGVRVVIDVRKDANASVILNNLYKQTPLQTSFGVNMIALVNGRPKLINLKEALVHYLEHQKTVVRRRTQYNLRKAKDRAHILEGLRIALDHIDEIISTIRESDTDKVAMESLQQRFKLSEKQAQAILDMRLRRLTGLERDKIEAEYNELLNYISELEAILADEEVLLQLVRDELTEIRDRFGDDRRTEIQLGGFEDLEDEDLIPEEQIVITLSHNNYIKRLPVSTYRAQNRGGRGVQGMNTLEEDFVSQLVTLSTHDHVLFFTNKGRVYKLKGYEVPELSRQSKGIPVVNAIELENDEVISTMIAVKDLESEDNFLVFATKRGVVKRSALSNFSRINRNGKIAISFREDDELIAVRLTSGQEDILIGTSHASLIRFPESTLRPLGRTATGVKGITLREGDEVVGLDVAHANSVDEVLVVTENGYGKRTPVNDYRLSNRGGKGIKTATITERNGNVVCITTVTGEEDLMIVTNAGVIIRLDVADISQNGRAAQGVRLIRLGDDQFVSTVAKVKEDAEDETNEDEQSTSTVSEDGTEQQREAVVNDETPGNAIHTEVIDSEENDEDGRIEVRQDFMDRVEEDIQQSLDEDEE

COc1ccc2nccc(OC[C@@H]3CC[C@@H](NC(=O)c4cc(F)c(Br)c(F)c4)CO3)c2n1
MIC (Staphylococcus aureus [1]): 0.016 µg/mL (≈ 0.0315 µM) | MIC (Staphylococcus aureus [2]): 0.031 µg/mL (≈ 0.061 µM) | IC50 (DNA gyrase [3]): 185 nM | IC50 (DNA gyrase [4]): 365 nM | IC50 (Topoisomerase IV): 341 nM | IC50 [5]: 59 nM | Activity [6]: 99.4% | IC50 [7]: > 30000 nM | Activity (HepG2): 89% | MIC (Escherichia coli [8]): > 252 µM | MIC (Staphylococcus aureus [9]): 0.031 µM (≈ 0.0158 µg/mL) | MIC (Escherichia coli [10]): 252 µM (≈ 128 µg/mL) | MIC (Escherichia coli [11]): 252 µM (≈ 128 µg/mL) | MIC (Escherichia coli [12]): 0.061 µM (≈ 0.031 µg/mL) | MIC (Staphylococcus aureus [13]): 0.061 µM (≈ 0.031 µg/mL) | MIC (Staphylococcus aureus [14]): 0.031 µM (≈ 0.0158 µg/mL) | MIC (Staphylococcus aureus [15]): 0.124 µM (≈ 0.063 µg/mL) | MIC (Klebsiella pneumoniae): > 252 µM | MIC [16]: > 252 µM | MIC (Pseudomonas aeruginosa): > 252 µM | MIC (Enterococcus faecalis): 4.07 µM (≈ 2.07 µg/mL) | MIC (Acinetobacter baumannii): 252 µM (≈ 128 µg/mL) | selectivity ratio (hERG [17]): ≥ 953 | selectivity ratio (hERG [18]): ≥ 492 | Activity (Staphylococcus aureus [19]): Dose-Dependent Effect | Activity (Staphylococcus aureus [20]): inactive | Activity (Staphylococcus aureus [21]): Active | fold change (FC) (Staphylococcus aureus [22]): 8 | MIC [23]: 0.128 µg/mL (≈ 0.252 µM) | LC50 at 114 h [24]: > 25 µg/mL | Activity (Staphylococcus aureus [25]): 5.43 log10CFU/g | Activity (Staphylococcus aureus [26]): 5.01 log10CFU/g | FC (Staphylococcus aureus [27]): -0.47 | FC (Staphylococcus aureus [28]): -0.89 | FC (Staphylococcus aureus [29]): -3.43 | FC (Staphylococcus aureus [30]): -3.85

O=c1ccc2ncc(=O)n3c2n1C[C@H]3CN1CCC(NCc2cc3c(cn2)OCCC3)CC1 [GEPOTIDACIN]
IC50 [7]: > 30000 nM | MIC (Staphylococcus aureus [9]): 0.279 µM (≈ 0.125 µg/mL) | MIC (Escherichia coli [10]): 2.23 µM (≈ 1 µg/mL) | MIC (Escherichia coli [11]): 0.279 µM (≈ 0.125 µg/mL) | MIC (Escherichia coli [12]): 0.036 µM (≈ 0.0161 µg/mL) | MIC (Staphylococcus aureus [13]): 0.138 µM (≈ 0.0619 µg/mL) | MIC (Staphylococcus aureus [14]): 0.279 µM (≈ 0.125 µg/mL) | MIC (Klebsiella pneumoniae): 17.8 µM (≈ 7.98 µg/mL) | MIC [16]: 8.92 µM (≈ 4 µg/mL) | MIC (Pseudomonas aeruginosa): 17.8 µM (≈ 7.98 µg/mL) | Activity (Staphylococcus aureus [31]): 6.52 log10CFU/g
